Compound activity: PubChem, Broad Institute
The entries come from a sample that favours hits as a whole.
T cruzi growth-1 = T. cruzi intracellular proliferation inhibitors, primary screen, cell-based, beta-gal Tulahuen parasites, NIH3T3 host, luminescence; T. cruzi beta-gal in NIH3T3, GalScreen luminescence, 90 h; inhibition, % at 8.34 µM; 77,000 tested, 5.9% active; AID 624255, 2012;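 active = mean inhibition above about 93%, with at least 55% of replicates each passing it, limit read from the data, passing the limit was not always enough; inconclusive = only one of those two conditions holds; inactive = neither condition holds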
IDH1 mut inh = inhibitors of IDH1 R132H reductase, primary screen, biochemical, plate reader, single point; Isocitrate dehydrogenase [NADP] cytoplasmic (Homo sapiens), O75874; diaphorase/resazurin fluorescence, 60 min; inhibition, % at 10 µM; 70,000 tested, 0.18% active; AID 624101, 2012; in the data active = inhibition above about 34%; inconclusive = no clear call, values can overlap the other calls; inactive = below about 11%;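 also: 0% = DMSO and 100% = no enzyme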
GASC1 inh = inhibitors of GASC-1 (KDM4C) histone demethylase, primary screen, biochemical, single concentration HTS. inhibition, % at 12.5 µM. GST-KDM4C 2-372, H3K9me3 peptide, LANCE TR-FRET. Lysine-specific demethylase 4C (Homo sapiens), Q9H3R0. 96,000 tested, 0.15% active;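 active = mean replicate inhibition above about 25%, with at least 55% of replicates also reaching it, limit read from the data, passing the limit was not always enough; inconclusive = only one of those two conditions met; inactive = neither condition met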
Target sequence (Q9H3R0 2-372 limits assumed): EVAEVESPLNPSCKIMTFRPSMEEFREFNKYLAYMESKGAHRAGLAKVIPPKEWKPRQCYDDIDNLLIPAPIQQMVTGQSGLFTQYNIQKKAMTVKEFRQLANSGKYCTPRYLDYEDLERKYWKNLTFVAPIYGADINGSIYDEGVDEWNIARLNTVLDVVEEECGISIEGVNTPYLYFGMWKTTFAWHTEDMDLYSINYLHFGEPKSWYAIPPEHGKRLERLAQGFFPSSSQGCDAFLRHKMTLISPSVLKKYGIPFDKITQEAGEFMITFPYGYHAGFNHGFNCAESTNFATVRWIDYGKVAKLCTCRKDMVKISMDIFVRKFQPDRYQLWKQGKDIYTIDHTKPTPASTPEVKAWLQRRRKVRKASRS
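Test system – GST-tagged GASC-1 (JMJD2C) catalytic fragment, aa 2-372 · Medium – HEPES buffer, pH 7.5, plus ascorbate · Reagent – H3K9me3 peptide with Fe(II)/2OG · Compound – one test concentration per compound · Timing – 30 min reaction, 60 min detection, RT · Technique – TR-FRET with Eu antibody and ULight streptavidin, EDTA stop · Read-out basis – inhibition from TR-FRET ratio decrease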
T cruzi growth-2 = T. cruzi intracellular proliferation inhibitors, confirmation, cell-based, NIH3T3 host, beta-gal parasite, luminescence, cherry-pick; T. cruzi beta-gal in NIH3T3, GalScreen luminescence, 90 h; AID 651739, 2012; shares compounds with T cruzi growth-1; inhibition, % at 8.35 µM; 5,600 tested, 72% active;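 active = mean replicate inhibition above about 95% and at least 55% of replicates individually reaching it, limit read from the data; inconclusive = only one of the two criteria is met; inactive = neither criterion is met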
T cruzi growth-3 = inhibitors of intracellular T. cruzi replication, confirmation, NIH3T3 host cells, beta-gal parasites, cherry-pick, set 2. shares compounds with T cruzi growth-1. T. cruzi beta-gal in NIH3T3, GalScreen luminescence, 90 h. inhibition, % at 2.09 µM. 5,600 tested, 21% active;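 active = mean inhibition above about 95%, with at least 55% of replicates also reaching it, limit read from the data; inconclusive = meets just one of the two conditions; inactive = meets neither condition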;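 also: plate controls were neutral control median for no effect and positive control median for full effect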
3T3 cytotox = cytotoxicity in mouse NIH/3T3 fibroblasts, confirmation, cytotoxicity control for T. cruzi proliferation inhibitor project, cell-based, cherry-pick, single point. shares compounds with T cruzi growth-1. 5,600 tested, 14% active. AID 651742, 2012. NIH/3T3 viability, CellTiter-Glo ATP luminescence, 90 h. cytotoxicity (signal decrease), % at 8.35 µM;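 active = mean signal decrease across replicates above about 35% based on untreated-well scatter, with enough replicates individually passing, limit read from the data; inconclusive = no rule stated though some were filed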;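 also: 0% = median of neutral control wells and 100% = median of positive control wells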
3T3 cytotox 2 = NIH/3T3 fibroblast cytotoxicity, confirmation, cytotoxicity control, cell-based, cherry-pick, single point, set 2. inhibition, % at 24.9 µM. shares compounds with T cruzi growth-1. NIH/3T3 viability, CellTiter-Glo ATP luminescence, 90 h. 5,600 tested, 56% active. AID 651744, 2012;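 active = mean loss of cell viability signal at or above a set limit, and enough replicates individually reaching it; inconclusive = meets only the mean limit or only the replicate share; inactive = meets neither condition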;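 also: 0% = median of neutral control wells and 100% = median of positive control wells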
The depositor's hits bear a star; ? = inconclusive; · = no result given.

SMILES	T cruzi growth-1	IDH1 mut inh	GASC1 inh	T cruzi growth-2	T cruzi growth-3	3T3 cytotox	3T3 cytotox 2
C[C@H]1CCCCO[C@@H](CN(C)Cc2ccc(C(F)(F)F)cc2)[C@@H](C)CN([C@@H](C)CO)C(=O)c2cc(NS(=O)(=O)c3ccccc3)ccc2O1	76.2	·	0.7	·	·	·	·
O=S(=O)(N[C@@H]1CCN(Cc2ccc(OCCO)cc2)C1)c1cccc2cccnc12	·	11.4	·	·	·	·	·
COc1cc2c(c3c1C(=O)C[C@H](c1ccccc1)O3)C=CC(C)(C)O2	·	0.4	·	·	·	·	·
C[C@@H]1CN([C@@H](C)CO)C(=O)c2cc(NC(=O)Cc3cn(C)c4ccccc34)ccc2O[C@@H]1CN(C)Cc1ccncc1	30.3	-1.5	-1.5	·	·	·	·
CCCC#Cc1ccc([C@@H]2[C@H](C#N)N(C(=O)C3CCC3)[C@H]2CO)cc1	?	·	-0.1	100.8*	104.6*	26.2	29.7*
COc1cc(C2c3c(oc4ccc(Cl)cc4c3=O)C(=O)N2Cc2ccco2)cc(Br)c1O (stereo unspecified)	·	-0.3	·	·	·	·	·
CC(C)C#Cc1ccc2c(c1)O[C@@H](CN(C)C(=O)C1CCCCC1)[C@@H](C)CN([C@@H](C)CO)S2(=O)=O	?	·	-0.1	102.3*	83.0	17.3	106.9*
C[C@@H]1CCCCO[C@H](CN(C)CC2CCCCC2)[C@H](C)CN([C@H](C)CO)C(=O)c2cc(NC(=O)Nc3ccc4c(c3)OCO4)ccc2O1	60.1	0.3	-1.1	·	·	·	·
C[C@H](CO)N1C[C@H](C)[C@H](CN(C)C(=O)NC2CCCCC2)OCc2cnnn2CCCC1=O	-28.1	·	0.4	·	·	·	·
O=C(CSc1nc2ccccc2c(=O)[nH]1)Nc1ccc2ccccc2c1	·	0.1	·	·	·	·	·
C[C@@H]1CCCCO[C@H](CN(C)S(=O)(=O)c2ccc(Cl)cc2)[C@H](C)CN([C@H](C)CO)C(=O)c2cc(NC(=O)c3ccncc3)ccc2O1	100.8*	·	0.0	99.8*	65.3	38.3*	20.0
Cc1c(NC(=O)CNS(=O)(=O)c2ccc(Br)cc2)c(=O)n(-c2ccccc2)n1C	·	0.0	·	·	·	·	·
CCC(=O)N1CCCCN2[C@H](CO)[C@@H](c3ccc(C#Cc4ccccc4F)cc3)[C@H]2C1	112.1*	·	0.2	101.7*	46.6	33.8	103.9*
COc1ccc(C#Cc2ccc([C@@H]3[C@H](CO)N4CCCCN(C(=O)c5ccncc5)C[C@@H]34)cc2)cc1	105.0*	·	-1.3	88.4	74.0	20.9	104.1*
C[C@H]1CN([C@@H](C)CO)S(=O)(=O)c2ccc(C#Cc3ccc(F)cc3)cc2O[C@@H]1CN(C)C(=O)c1ccccn1	?	·	-0.9	102.0*	29.0	0.8	51.7*
COc1ccc(NC(=O)N(C)C[C@H]2OCCCC[C@H](C)Oc3ccc(NC(=O)Nc4ccc(F)cc4)cc3C(=O)N([C@@H](C)CO)C[C@H]2C)cc1	-23.4	·	-1.9	·	·	·	·
C[C@@H]1CCCCO[C@@H](CN(C)Cc2ccc(Cl)c(Cl)c2)[C@H](C)CN([C@@H](C)CO)C(=O)c2cc(NC(=O)Nc3ccc4c(c3)OCO4)ccc2O1	103.7	·	-1.2	·	·	·	·
C[C@H]1CN([C@@H](C)CO)C(=O)Cc2cc(NC(=O)Nc3cccc4ccccc34)ccc2O[C@@H]1CN(C)Cc1ccc2c(c1)OCO2	37.4	-6.5	-0.3	·	·	·	·
O=C(CSc1nnnn1-c1ccc(O)cc1)Nc1ccc(F)cc1	·	0.4	·	·	·	·	·
O=C(CSc1ncccn1)Nc1cc(Cl)cc(Cl)c1	·	0.1	·	·	·	·	·
